A value given as a limit tells only on which side of the number the result lay.

As a reminder, the IC50 is the concentration that gives 50% inhibition.

The subject of series [1] is human 20S proteasome subunit beta-5c versus Mycobacterium tuberculosis 20S open gate mutant. Description: Selectivity index, ratio of IC50 for human 20S proteasome subunit beta-5c to IC50 for Mycobacterium tuberculosis 20S open gate mutant. The class given is toxicity. As to conditions: read-out: Ratio IC50.
Series [2] deals with Mycobacterium tuberculosis. As to the kind of experiment: (§1) Inhibition of Mycobacterium tuberculosis 20S open gate mutant using Suc-LLVY-AMC as substrate and measured every 30 secs for 30 mins by microtiter plate assay. The method in brief: (§2)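 Mtb20S open-gate form, expressed and purified in-house, 8 nM in the enzyme solution. Buffer: 20 mM HEPES pH 7.5, 0.5 mM EDTA, 0.1 mg/mL BSA. Suc-LLVY-AMC at 100 µM final. Run at 25 °C with a three-fold inhibitor dilution series, DMSO under 0.5% final. Fluorescence 340/460 nm read every 30 s for 30 min. Rates fitted against log inhibitor concentration to give IC50; triplicate wells.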

Series [3] in a line: as §1. The method in brief: as §2
For series [4], the system named is human 20S proteasome subunit beta-5i versus Mycobacterium tuberculosis 20S open gate mutant. As to the kind of experiment: Selectivity index, ratio of IC50 for human 20S proteasome subunit beta-5i to IC50 for Mycobacterium tuberculosis 20S open gate mutant. The class given is toxicity. The settings on record: read-out: Ratio IC50.

Take `Cc1cc(C(=O)N[C@@H](CC(=O)N2CCC[C@@H]2c2ccccc2)C(=O)N[C@@H](C)C(=O)NCc2ccc(F)cc2F)no1`: the selectivity ratio was over 33300 in series [1] and 2630 in series [4]. For the same compound, in series [2], the inhibition entry is “Dose-dependent effect”. This compound also displayed an IC50 in series [3] of 3 nM.

Regarding `Cc1cc(C(=O)N[C@@H](CC(=O)N2CCC[C@@H]2c2ccccc2)C(=O)N[C@@H](C)C(=O)NCc2c(F)cccc2F)no1`, the selectivity ratio was over 14300 in series [1] and 2870 in series [4]. Further, the inhibition entry in series [2] is “Dose-dependent effect”. In addition, 7 nM corresponded to half-maximal inhibition in series [3] (IC50).

Take `Cc1cc(C(=O)N[C@@H](CC(=O)N2CCC[C@@H]2c2ccccc2)C(=O)N[C@@H](C)c2ncc(-c3ccc(F)cc3F)[nH]2)no1`: the selectivity ratio in series [1] and in series [4] was over 7700 in each case. This compound returned an IC50 in series [3] of 13 nM.

In the case of `Cc1cc(C(=O)N[C@@H](CC(=O)N2CCCC[C@@H]2C)C(=O)N[C@@H](C)c2ncc(-c3ccccc3)[nH]2)no1`, half-maximal inhibition in series [3] (IC50) required 470 nM. This lies in the sub-micromolar range.

`Cc1cc(C(=O)N[C@@H](CC(=O)N2CCC[C@@H]2c2ccccc2)C(=O)N[C@@H](C)c2ncc(-c3ccccc3)[nH]2)no1`: the selectivity ratio in series [1] and in series [4] was over 4000 each time. This compound also gave an IC50 in series [3] of 25 nM.

For the compound `Cc1cc(C(=O)N[C@@H](CC(=O)N2CCCC[C@@H]2C)C(=O)N[C@@H](C)C(=O)NCc2ccc(F)cc2F)no1`, the selectivity ratio in series [1] is 202; in series [4], 3.7. Moreover, in series [2], the inhibition result was “Dose-dependent effect”. In series [3], this compound registered a concentration for half-maximal inhibition (IC50) of 7 nM.

Turning to `Cc1cc(C(=O)N[C@@H](CC(=O)N2CCC[C@@H]2c2ccccc2)C(=O)N[C@@H](C)c2ncc(-c3ccccc3F)[nH]2)no1`, the selectivity ratio in series [1] and in series [4] was over 12500 throughout. Also, 8 nM corresponded to half-maximal inhibition in series [3] (IC50).

In the case of `COc1ccccc1CNC(=O)[C@H](C)NC(=O)[C@H](CC(=O)N1CCC[C@@H]1c1ccccc1)NC(=O)c1cc(C)on1`, the selectivity ratio in series [1] and in series [4] was over 1500 throughout. Further, the inhibition result in series [2] was “Dose-dependent effect”. In series [3], this compound displayed an IC50 of 65 nM.

In series [3], `CC[C@@H]1CCCCN1C(=O)C[C@H](NC(=O)CCC(C)C)C(=O)N[C@@H](C)c1ncc(-c2ccc(F)cc2F)[nH]1` registered an IC50 of 30 nM.

Source of the values: ChEMBL document CHEMBL4414599, “Selective Phenylimidazole-Based Inhibitors of the Mycobacterium tuberculosis Proteasome” (J Med Chem, 2019).
